Consider 15 compounds from ChEMBL document CHEMBL1121696, “Antimicrobial 3-methyleneflavanones” (1981).

In brackets after ≈: the same amount, converted by molar mass.

The test system of one experiment is Aspergillus niger. In words: Antimicrobial activity against Aspergillus niger (ATCC 16404). The format is functional. The method, boiled down: (§1)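 Spores came from Eugon agar slants grown 1 week at 32 °C, suspended at 10⁶/mL in Eugon broth or saline, and applied by Steers replicator. The lowest inhibitory concentration was read after 48-72 h at 32 °C.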
Experiment [1] has as its system Trichophyton benhamiae. Nature of the experiment: Compound was tested for the antimicrobial activity against Trichophyton mentagrophytes (ATCC 4807); Range is 12.5-25. Type of experiment: functional, Arthroderma benhamiae. The method, boiled down: as §1
The subject of a further experiment is Bacillus subtilis. Nature of the experiment: Compound was tested for its antimicrobial activity against Bacillus subtilis (ATCC 6633). The format is functional. In outline: (§2)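 Agar dilution MIC. Stocks and twofold serial dilutions in DMF or 50% aqueous DMF were mixed 1:100 into molten Eugon agar, giving final 100, 50, 25, 12.5, 6.2, 3.1 mcg/mL (further dilutions sometimes) and ≤1% DMF. Inocula came from 24 h Eugon agar slants at 32 °C, suspended at 10⁶ cells/mL and applied with a Steers replicator. MIC (lowest concentration inhibiting growth) was read after 24 h at 32 °C.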

Experiment [2] relates to Clostridium acetobutylicum. Nature of the experiment: Compound was tested for its antimicrobial activity against Clostridium acetobutylicum (ATCC 824). Type of experiment: functional. In outline: (§3)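 Anaerobic bacteria were grown 72 h at 32 °C in fluid thioglycollate medium and used undiluted to inoculate, by Steers replicator, Eugon agar containing serial twofold compound dilutions made in DMF or 50% aqueous DMF (final 100 to 3.1 mcg/mL, ≤1% DMF). MIC was read after 72 h of anaerobic incubation (Gas-Pak jar) at 37 °C.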

Another experiment concerns Cutibacterium acnes. Nature of the experiment: Compound was tested for its antimicrobial activity against Propionibacterium acnes (ATCC 6919). The format is functional. In outline: as §3
Experiment [3] can be described thus: Compound was tested for its antimicrobial activity against Sarcina subflava (ATCC 7468). Type of experiment: functional. In outline:
as §2

Experiment [4] has as its system Staphylococcus aureus. Nature of the experiment: Compound was tested for its antimicrobial activity against Staphylococcus aureus (9-195). The format is functional. The method, boiled down:
as §2

Experiment [5] deals with Enterococcus faecalis. Nature of the experiment: Compound was tested for its antimicrobial activity against Streptococcus faecalis (ATCC 10541). Type of experiment: functional. The method, boiled down:
as §2

In experiment [6] the test system is Staphylococcus epidermidis. In words: Compound was tested for its antimicrobial activity against Staphylococcus epidermidis (ATCC 12228). The format is functional. The method, boiled down: as §2
For experiment [7], the system named is Staphylococcus aureus. In words: Compound was tested for its antimicrobial activity against Staphylococcus aureus (9-267). Type of experiment: functional. The method, boiled down: as §2
The subject of experiment [8] is Staphylococcus aureus. In words: Compound was tested for its antimicrobial activity against Staphylococcus aureus (ATCC 151). Type of experiment: functional. In outline:
as §2

The subject of experiment [9] is Staphylococcus aureus. In words: Compound was tested for its antimicrobial activity against Staphylococcus aureus (ATCC 6538). Type of experiment: functional. In outline: as §2
Experiment [10] deals with Staphylococcus aureus. Nature of the experiment: Compound was tested for its antimicrobial activity against Staphylococcus aureus (NRRL B2747). Type of experiment: functional. In outline:
as §2

Another experiment relates to Enterococcus. In words: Compound was tested for its antimicrobial activity against Enterococcus (9-25).
Experiment [11] deals with Enterococcus faecalis. In words: Compound was tested for the antimicrobial activity against Streptococcus faecalis (ATCC 10541); Range is 25-50. Type of experiment: functional. The method, boiled down: as §2
Experiment [12] deals with Trichophyton benhamiae. In words: Compound was tested for the antimicrobial activity against Trichophyton mentagrophytes (ATCC 4807); Range is 6.2-25. Type of experiment: functional, Arthroderma benhamiae. The method, boiled down:
as §1

In experiment [13] the test system is Candida albicans. Nature of the experiment: Antimicrobial activity against Candida albicans (ATCC 10231, NRRL Y-477). Type of experiment: functional. The method, boiled down: as §2
Experiment [14] has as its system Enterococcus faecalis. In words: Antimicrobial activity against Streptococcus faecalis (ATCC 10541). The format is functional. In outline: as §2
Experiment [15] deals with Staphylococcus aureus. Nature of the experiment: Antimicrobial activity against Staphylococcus aureus (ATCC 6538, NRRL B2747). Type of experiment: functional. The method, boiled down: as §2
Experiment [16] concerns Trichophyton benhamiae. In words: Antimicrobial activity against Trichophyton mentagrophytes (ATCC 4807). Type of experiment: functional, Arthroderma benhamiae. In outline: as §1
The test system of experiment [17] is Trichophyton benhamiae. In words: Compound was tested for the antimicrobial activity against Trichophyton mentagrophytes (ATCC 4807); Range is 12.5-50. Type of experiment: functional, Arthroderma benhamiae. The method, boiled down:
as §1

Experiment [18] has as its system Candida albicans. Nature of the experiment: Compound was tested for the antimicrobial activity against Candida albicans (ATCC 10231, NRRL Y-477); Range is 100 to >100. Type of experiment: functional. In outline: as §2
The subject of experiment [19] is Candida albicans. In words: Compound was tested for the antimicrobial activity against Candida albicans (ATCC 10231, NRRL Y-477); Range is 25 to >100. Type of experiment: functional. In outline:
as §2

Experiment [20] deals with Staphylococcus aureus. In words: Antimicrobial activity against Staphylococcus aureus (ATCC 6538, NRRL B2747); Range is <3.1-6.2. The format is functional. The method, boiled down:
as §2

The subject of experiment [21] is Trichophyton benhamiae. In words: Compound was tested for the antimicrobial activity against Trichophyton mentagrophytes (ATCC 4807); Range is 6.2-12.5. The format is functional, Arthroderma benhamiae. In outline: as §1
For experiment [22], the system named is Candida albicans. In words: Compound was tested for the antimicrobial activity against Candida albicans (ATCC 10231, NRRL Y-477); Range is 50 to >100. The format is functional. In outline: as §2
For experiment [23], the system named is Staphylococcus aureus. Nature of the experiment: Compound was tested for its antimicrobial activity against Staphylococcus aureus(9-195). Type of experiment: functional. The method, boiled down:
as §2

Experiment [24] concerns Staphylococcus aureus. In words: Compound was tested for its antimicrobial activity against Staphylococcus aureus(9-267). Type of experiment: functional. The method, boiled down: as §2
The test system of experiment [25] is Staphylococcus aureus. In words: Compound was tested for the antimicrobial activity against Staphylococcus aureus (ATCC 6538, NRRL B2747); Range is 0.25-0.5. The format is functional. In outline: as §2
For experiment [26], the system named is Trichophyton benhamiae. In words: Compound was tested for the antimicrobial activity against Trichophyton mentagrophytes (ATCC 4807); Range is <3.1-12.5. Type of experiment: functional, Arthroderma benhamiae. In outline: as §1
Experiment [27] concerns Candida albicans. In words: Compound was tested for the antimicrobial activity against Candida albicans (ATCC 10231, NRRL Y-477); Range is 12.5-100. The format is functional. In outline:
as §2

In experiment [28] the test system is Staphylococcus aureus. Nature of the experiment: Compound was tested for the antimicrobial activity against Staphylococcus aureus (ATCC 6538, NRRL B2747); Range is 6.2-12.5. The format is functional. The method, boiled down:
as §2

By MIC is commonly meant the least concentration at which growth counts as inhibited. The low end stands for inhibition by little substance, the high end for a need for much substance. For `C=C1C(=O)c2ccccc2OC1c1ccc(N(C)C)cc1` (stereo unspecified), the MIC against Aspergillus niger came to 100 µg/mL (≈ 358 µM); against Trichophyton benhamiae [1], 12.5 µg/mL (≈ 44.7 µM).

For the compound `Oc1c(I)cc(Cl)c2cccnc12` [CLIOQUINOL], the MIC with Bacillus subtilis was 6.2 µg/mL (≈ 20.3 µM); in [2], below 6.2 µg/mL; against Cutibacterium acnes it was 25 µg/mL (≈ 81.8 µM); in [3] it was 3.1 µg/mL (≈ 10.1 µM); in the experiment with Staphylococcus aureus [4] it was 12.5 µg/mL (≈ 40.9 µM); in the experiment with Enterococcus faecalis [5] it was 12.5 µg/mL (≈ 40.9 µM). In addition, the MIC in experiment [6] is 12.5 µg/mL (≈ 40.9 µM); in the experiment on Staphylococcus aureus [7] it was 12.5 µg/mL (≈ 40.9 µM); against Staphylococcus aureus [8] it was 3.1 µg/mL (≈ 10.1 µM); in the experiment on Staphylococcus aureus [9] it was 12.5 µg/mL (≈ 40.9 µM); against Staphylococcus aureus [10], 12.5 µg/mL (≈ 40.9 µM); against Enterococcus it was 25 µg/mL (≈ 81.8 µM).

In the case of `C=C1C(=O)c2ccccc2OC1c1ccc(Cl)cc1Cl` (stereo unspecified), the MIC was 25 µg/mL (≈ 81.9 µM) in the experiment on Enterococcus faecalis [11] and 6.2 µg/mL (≈ 20.3 µM) with Trichophyton benhamiae [12].

For the compound `C=C(CC)C(=O)c1ccc(OCC(=O)O)c(Cl)c1Cl` [ETHACRYNIC ACID], the minimum inhibitory concentration (MIC) against Aspergillus niger, in the experiment with Candida albicans [13], in the experiment on Enterococcus faecalis [14], in the experiment on Staphylococcus aureus [15] and with Trichophyton benhamiae [16] was above 100 µg/mL in each case.

On to `CN(C)CC1(C)C(=O)c2ccccc2OC1c1ccccc1` (stereo unspecified), for which the MIC against Aspergillus niger, against Candida albicans [13], against Enterococcus faecalis [14], in the experiment on Staphylococcus aureus [15] and in the experiment on Trichophyton benhamiae [16] was above 50 µg/mL throughout.

For `C=C1C(=O)c2cc(Br)ccc2OC1c1ccc(Br)cc1` (stereo unspecified), the MIC in the experiment on Trichophyton benhamiae [17] is 12.5 µg/mL (≈ 31.7 µM); in the experiment with Candida albicans [18], above 100 µg/mL.

Turning to `C=C1C(=O)c2ccc(OC)cc2OC1c1ccc(Cl)cc1` (stereo unspecified), the MIC against Candida albicans [19] was above 25 µg/mL; in the experiment on Staphylococcus aureus [20], below 3.1 µg/mL; against Trichophyton benhamiae [21], 6.2 µg/mL (≈ 20.6 µM).

Turning to `C=C1C(=O)c2ccccc2OC1c1cccc2ccccc12` (stereo unspecified), the MIC against Aspergillus niger was above 100 µg/mL; with Candida albicans [22] it was above 50 µg/mL; in the experiment on Enterococcus faecalis [14], 50 µg/mL (≈ 175 µM); against Staphylococcus aureus [20], below 3.1 µg/mL; against Trichophyton benhamiae [21], 6.2 µg/mL (≈ 21.7 µM).

Consider `C=C1C(=O)c2ccccc2OC1c1ccc(C(C)(C)C)cc1` (stereo unspecified), for which the MIC is above 50 µg/mL against Candida albicans [22], 25 µg/mL (≈ 85.5 µM) in the experiment on Enterococcus faecalis [11], below 3.1 µg/mL with Staphylococcus aureus [20] and 12.5 µg/mL (≈ 42.8 µM) in the experiment with Trichophyton benhamiae [1].

For the compound `C=C1C(=O)c2ccccc2OC1(c1ccccc1)c1ccccc1`, the MIC was determined as 0.25 µg/mL (≈ 0.8 µM) with Bacillus subtilis; 3.1 µg/mL (≈ 9.92 µM) in the experiment on Cutibacterium acnes; 1 µg/mL (≈ 3.2 µM) in the experiment with Enterococcus faecalis [5]; 0.78 µg/mL (≈ 2.5 µM) in the experiment on Enterococcus faecalis [14]; 0.25 µg/mL (≈ 0.8 µM) in experiment [6]; 0.25 µg/mL (≈ 0.8 µM) against Staphylococcus aureus [8]. The MIC in the experiment on Staphylococcus aureus [10] is 0.5 µg/mL (≈ 1.6 µM); in the experiment with Staphylococcus aureus [23], 0.5 µg/mL (≈ 1.6 µM); with Staphylococcus aureus [24], 0.5 µg/mL (≈ 1.6 µM); against Staphylococcus aureus [25], 0.25 µg/mL (≈ 0.8 µM); in the experiment with Trichophyton benhamiae [16], above 100 µg/mL; in the experiment with Enterococcus it was 1 µg/mL (≈ 3.2 µM).

As for `Oc1c(Cl)cc(Cl)c(Cl)c1Cc1c(O)c(Cl)cc(Cl)c1Cl` [HEXACHLOROPHENE], the MIC was determined as 0.125 µg/mL (≈ 0.307 µM) against Bacillus subtilis; 0.06 µg/mL (≈ 0.147 µM) in [2]; 0.06 µg/mL (≈ 0.147 µM) in the experiment with Cutibacterium acnes; 0.06 µg/mL (≈ 0.147 µM) in [3]; 1 µg/mL (≈ 2.46 µM) against Staphylococcus aureus [4]; 0.125 µg/mL (≈ 0.307 µM) in the experiment on Enterococcus faecalis [5]. The MIC in [6] amounted to 0.5 µg/mL (≈ 1.23 µM); against Staphylococcus aureus [7] it was 1 µg/mL (≈ 2.46 µM); against Staphylococcus aureus [8] it was 0.5 µg/mL (≈ 1.23 µM); against Staphylococcus aureus [9] it was 0.5 µg/mL (≈ 1.23 µM); in the experiment with Staphylococcus aureus [10] it was 0.5 µg/mL (≈ 1.23 µM); in the experiment on Enterococcus it was 1 µg/mL (≈ 2.46 µM).

Consider `CN(C)/C=C1\C(=O)c2ccccc2OC1c1ccccc1` (stereo unspecified), for which the MIC with Aspergillus niger is above 100 µg/mL; against Candida albicans [13], above 100 µg/mL; against Enterococcus faecalis [14], above 100 µg/mL; in the experiment with Staphylococcus aureus [15] it was above 100 µg/mL; against Trichophyton benhamiae [16], 100 µg/mL (≈ 358 µM).

On to `C=C1C(=O)c2ccccc2OC1c1ccc(OC)cc1` (stereo unspecified), for which the MIC against Candida albicans [22] is above 50 µg/mL; in the experiment with Trichophyton benhamiae [1] it was 12.5 µg/mL (≈ 46.9 µM).

`C=C1C(=O)c2ccccc2OC1c1cccc(Cl)c1` (stereo unspecified): the MIC against Staphylococcus aureus [20] and with Trichophyton benhamiae [26] was below 3.1 µg/mL each time.

With `CN(C)CC1C(=O)c2ccccc2OC1c1ccccc1` (stereo unspecified), the MIC against Candida albicans [27] is 12.5 µg/mL (≈ 44.4 µM); against Staphylococcus aureus [28] it was 6.2 µg/mL (≈ 22 µM); in the experiment on Trichophyton benhamiae [26], below 3.1 µg/mL.
